# Screening data deposited in PubChem by Broad Institute.
# A selection: hits, their analogues and other compounds. The true share with any hit is near 1.6%.
# RAD54 branch: inhibitors of human RAD54 branch migration; RAD54 Holliday junction branch migration, FAM/BHQ fluorescence; inhibition, % at 10.4 µM; hit rate 0.14% among 360,000;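 active = mean normalized replicate activity at least 40 and at least half of replicates scoring 40 or more; inconclusive = only one of the two criteria met; inactive = mean below 40 and under half of replicates reaching 40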;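 also: 0% = median of neutral control wells and 100% = median of positive control wells; inhibitors cause a drop in the FAM fluorescence signal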
# S100A4 inh HTS: inhibitors of human S100A4 binding to myosin IIA peptide; S100A4/TAMRA-MyoIIA peptide fluorescence polarization; hit rate 0.14% among 360,000; inhibition, % at 10.7 µM; P26447;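 active = mean inhibition of at least 70% across replicates, with every replicate also reaching that level; inconclusive = mean inhibition reaches 70% but some replicates fall short; inactive = mean inhibition below 70%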
# Target sequence (P26447 whole entry, looked up): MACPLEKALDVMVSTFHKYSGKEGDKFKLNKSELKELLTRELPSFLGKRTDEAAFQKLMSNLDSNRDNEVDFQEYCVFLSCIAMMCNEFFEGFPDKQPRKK
#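 Test system – S100A4 monomer (human) · Compound – single-point compound testing · Schedule – 5 min incubation before reading · Probe or stimulus – TAMRA-labelled myosin IIA heavy-chain peptide probe, 5 nM · Benchmarks – neutral control DMSO, positive control TFP · Medium – Calcium-containing HEPES buffer, pH 7.2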
# PvdQ inh: blocks Pseudomonas aeruginosa PvdQ acylase activity; hit rate 0.063% among 340,000; purified PvdQ acylase, fluorescence plate reader; inhibition, % at 10 µM; in the data active = inhibition above about 30%, passing the limit was not always enough; inconclusive = no clear call, values can overlap the other calls;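 also: 0% = vehicle neutral wells and 100% = reference inhibitor wells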
# dFosB activator: mouse delta FosB homodimer activation; purified delta FosB, TAMRA-CDK5 oligo fluorescence polarization; percent of positive-control signal above neutral wells; P13346; activation, % at 25 µM; AID 493131; hit rate 0.99% among 340,000;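 active = mean activation above about 17%, with every replicate also reaching it, limit read from the data, passing the limit was not always enough; inconclusive = only one of the two conditions met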
# SR-BI uptake up: SR-BI HDL lipid transfer activation | hit rate 0.096% among 320,000 | activation, % at 12.5 µM | CHO ldlA[mSR-BI] cells, DiI-HDL uptake fluorescence, 3 h; 100 = double the neutral-control signal | AID 504775;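 active = mean replicate activation of at least 60% and every replicate at or above 60%; inconclusive = mean or all-replicate condition met, but not both; inactive = mean below 60% and not all replicates reaching 60%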;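 also: 0% = median plate neutral-control signal and 100% = twice that signal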
#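 System: LDL receptor-deficient CHO ldlA cells overexpressing murine SR-BI | Timing: 3 h uptake period with compound, 37 °C | Medium: HEPES-buffered (25 mM, pH 7.4) F12 plus 0.5% BSA | Dosing: Single-point compound dose | Signal: Bottom-read fluorescence, 550/595 nm | Read-out: Retained DiI signal reflecting DiI-HDL uptake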
# SR-BI HDL uptake: blocks mouse SR-BI lipid uptake from DiI-HDL. hit rate 0.96% among 320,000. Q61009. ldlA[mSR-BI] CHO cells, DiI-HDL uptake fluorescence, 3 h. inhibition, % at 12.5 µM;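 active = mean replicate inhibition of at least 70% and a set share of replicates each scoring 70 or more; inconclusive = meets just one of the two criteria; inactive = fails both criteria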;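 also: 0% = median of neutral control wells and 100% = median of positive control wells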
# Target sequence (Q61009 whole entry, looked up): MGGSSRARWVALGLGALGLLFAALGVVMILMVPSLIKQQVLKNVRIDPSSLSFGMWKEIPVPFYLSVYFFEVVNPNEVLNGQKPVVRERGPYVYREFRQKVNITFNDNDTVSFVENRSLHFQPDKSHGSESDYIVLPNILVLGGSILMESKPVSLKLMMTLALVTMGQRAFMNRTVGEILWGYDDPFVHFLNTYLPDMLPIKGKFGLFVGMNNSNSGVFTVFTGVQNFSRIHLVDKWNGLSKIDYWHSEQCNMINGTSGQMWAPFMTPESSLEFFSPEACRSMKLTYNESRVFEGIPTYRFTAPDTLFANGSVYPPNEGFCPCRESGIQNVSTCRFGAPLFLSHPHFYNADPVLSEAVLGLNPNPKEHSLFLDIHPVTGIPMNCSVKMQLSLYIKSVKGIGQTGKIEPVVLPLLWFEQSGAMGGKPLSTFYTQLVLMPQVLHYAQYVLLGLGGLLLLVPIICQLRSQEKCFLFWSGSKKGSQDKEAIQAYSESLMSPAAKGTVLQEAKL
# * hit, by the source's call; ? = inconclusive; . = no result shown; + = active, no number.
SMILES,RAD54 branch,S100A4 inh HTS,PvdQ inh,dFosB activator,SR-BI uptake up,SR-BI HDL uptake
Cc1ccc(NC(=O)c2cccc(C(=O)Nc3ccc(C)c(C)c3)n2)cc1C,-12.3,-0.6,15.7,-11.5,-74.7,74.7*
Cn1c(-c2ccc(F)cc2)cnc1SCC(=O)Nc1ccccc1,.,0.2,-8.6,-6.4,11.9,-11.9
O=C(Nc1cccc(NC(=O)c2cccc(F)c2)n1)c1cccc(F)c1,-6.0,-13.6,-24.2,-14.8,-86.9,86.9*
COc1ccc(C(=O)NNC(=O)C(C)NC(=O)c2ccccc2NC(=O)c2ccco2)cc1 (centres undefined),.,3.7,-14.7,3.7,8.5,-8.5
COc1ccc(N/C=C/C(=O)c2cc(OC)c(OC)c(OC)c2)cc1,-10.3,-2.6,-14.8,-13.0,-72.1,72.1*
CC(C)NC(=O)N(C)C[C@@H]1Oc2c(NC(=O)Nc3cccc4ccccc34)cccc2C(=O)N([C@H](C)CO)C[C@H]1C,1.0,100.6*,.,.,.,.
O=C(NNC1=Nc2ccccc2SC1)c1ccc(F)cc1,.,6.5,-9.7,-9.1,-39.5,39.5
COc1ccc(NC(=O)c2cc(C)cc(C)c2)cc1[N+](=O)[O-],3.2,1.3,1.5,-5.4,-79.6,79.6*
CN(C)CC#Cc1ccc([C@@H]2[C@H](CO)N3CCCCN(C(=O)C4CC4)C[C@@H]23)cc1,-2.3,0.2,.,.,.,.
COc1cccc(-c2nc(N3CCCCC3C)c3ccccc3n2)c1O (centres undefined),4.8,.,-16.1,-11.6,-27.4,27.4
COc1ccc(-c2cnc3c(c2)C(=O)N([C@H](C)CO)C[C@H](C)[C@@H](CN(C)C(=O)Cc2ccccn2)O3)cc1,0.5,-1.1,.,.,.,.
COc1ccc(S(=O)(=O)N(C)C[C@@H]2Oc3ccc(NC(=O)Nc4ccccc4)cc3CC(=O)N([C@@H](C)CO)C[C@H]2C)cc1,18.3,-24.2,.,.,.,.
COc1ccc(/C=C2\Sc3ccc(C(=O)N4CCCC4)cc3N(C)C2=O)cc1OC,2.2,.,11.7,-7.5,-68.0,68.0
O=C(N/N=C/c1ccc([N+](=O)[O-])o1)c1cc(-c2ccncc2)nc2ccccc12,4.0,.,13.1,-1.1,-41.4,41.4
CCOc1nc(Nc2ccc(OC)c(Cl)c2)nc(N2CCN(c3ccc(OC)cc3)CC2)n1,-2.1,.,-12.8,-5.7,-78.9,78.9*
O=C(Nc1ccccc1F)N[C@H]1CC[C@H](CCNS(=O)(=O)c2ccc(F)cc2)O[C@H]1CO,-6.6,3.4,.,.,.,.
OCCN1CCN(c2nc(NCc3ccco3)c3ccccc3n2)CC1,.,.,3.9,7.4,30.9,-30.9
CCN(CC)CCOC(=O)c1ccc(N/C=C(/C#N)c2nc(-c3ccc4c(c3)OCO4)cs2)cc1,2.1,-9.5,-3.0,92.5*,8.3,-8.3
O=C(NC(=S)NNC(=O)c1ccccc1O)c1cccnc1,.,0.3,-4.9,-5.1,-124.0,124.0*
CCOC(=O)c1ccc(Nc2nc(C)cc(C)c2C#N)cc1,-5.7,.,-8.7,-9.4,-73.1,73.1*
O=C(Nc1cnn(Cc2ccccc2)c1)c1cc2nc(-c3ccco3)cc(C(F)(F)F)n2n1,-4.0,.,-17.8,3.4,-71.1,71.1*
COc1cccc(CNC(=O)Cc2csc(NC(=O)Nc3ccccc3OC)n2)c1,-4.5,0.7,-6.5,-7.8,-77.6,77.5*
O=S(=O)(c1ccccc1F)N1CC[C@@H]2[C@H](CO)Nc3ccc(-c4cccc(F)c4)cc3[C@@H]21,2.2,.,.,.,.,.
C[C@H]1CN([C@@H](C)CO)C(=O)c2cc(Br)cnc2O[C@H]1CN(C)C(=O)c1ccccc1,2.0,-28.1,.,.,.,.
Cc1ccc(-c2nc(Nc3ccc(O)cc3)c3ccccc3n2)cc1,18.7,-4.0,-6.1,0.1,-107.0,107.0*
SMILES,RAD54 branch,S100A4 inh HTS,PvdQ inh,dFosB activator,SR-BI uptake up,SR-BI HDL uptake
O=C(C[C@H]1CC[C@@H]2[C@H](COC[C@H](O)CN2C(=O)Nc2ccc3c(c2)OCO3)O1)N1CCN(c2ccccc2)CC1,2.9,123.1*,.,.,.,.
COc1ccc2cc(C(=O)Nc3ccc(O)cc3)sc(=O)c2c1OC,.,-1.2,6.9,5.0,-17.1,17.1
Cc1noc(C)c1S(=O)(=O)N(C)C[C@H]1OCCCC[C@H](C)Oc2ccc(NS(=O)(=O)c3ccc(Cl)cc3)cc2C(=O)N([C@H](C)CO)C[C@@H]1C,0.1,-29.5,.,.,.,.
COc1ccc(S(=O)(=O)Nc2ccc3c(c2)C(=O)N([C@H](C)CO)C[C@H](C)[C@@H](CN(C)C(=O)Nc2ccc4c(c2)OCO4)OCCCC[C@@H](C)O3)cc1,0.6,2.8,.,.,.,.
Nc1nc(Nc2ccccc2)nc(NC2CCCCC2)c1[N+](=O)[O-],1.2,-0.8,14.5,72.7*,-22.2,22.2
O=C(/C=C/c1ccco1)Nc1ccc(C(=O)N2CCOCC2)cc1,-8.9,.,4.7,-8.1,4.3,-4.3
CC(=O)Nc1ccc(NC(=O)c2cc(-c3ccc(F)cc3C)n[nH]2)cc1,-14.7,-5.3,.,.,.,.
COc1ccc(C(=O)Nc2ccc(N3CCCC3)cc2)cc1OC,6.6,-10.1,-0.8,-26.5,-74.0,74.0*
Cc1ccc(S(=O)(=O)N[C@H]2CC[C@@H](CCn3cc(C4(O)CCCC4)nn3)O[C@@H]2CO)cc1,-1.0,-0.3,.,.,.,.
COc1cc(OC)cc(-c2c(C#Cc3ccsc3)c3cc(-c4ccc5[nH]ccc5c4)ccc3n2C)c1,5.3,4.4,-10.8,22.9*,-24.7,24.7
CC(C)NC(=O)N(C)C[C@@H]1Oc2c(NS(=O)(=O)c3ccc(Cl)cc3)cccc2C(=O)N([C@@H](C)CO)C[C@@H]1C,10.0,4.1,.,.,.,.
COc1ccc(S(=O)(=O)N(C)C[C@@H]2Oc3ccc(NC(=O)NC(C)C)cc3CC(=O)N([C@@H](C)CO)C[C@@H]2C)cc1,51.3*,11.4,.,.,.,.
CCOc1cccc(/C=C(/C#N)c2nc3ccccc3[nH]2)c1OCC(=O)O,-7.0,-2.0,-14.9,-0.6,24.8,-24.8
O=C(Nc1nc2ccc(F)cc2s1)C1CCN(S(=O)(=O)c2cc([N+](=O)[O-])ccc2Cl)CC1,.,-6.0,-1.0,-9.1,-76.6,76.6*
CN1[C@@H]2c3ccc(-c4cccnc4)c(=O)n3C[C@@H]2[C@@H](CO)[C@@H]1C(=O)NCC1CCCCC1,-8.3,0.7,.,.,.,.
CCN(CC)c1ccc2nc3ccc(N)cc3[n+](-c3ccccc3)c2c1,85.0*,+,-15.9,-244.2,10.0,-10.0
CCOC(=O)c1c(C)[nH]c(C(=O)N/N=C/c2cc([N+](=O)[O-])ccc2O)c1C,-1.8,-3.0,-4.5,-3.8,-85.8,85.8*
COc1ccc(/C=C2/SC(=O)N(CCC(=O)Nc3ccc(S(=O)(=O)Nc4nccs4)cc3)C2=O)cc1,.,.,-7.2,?,-10.7,10.7
COc1ccc(Nc2nc(-c3ccncc3)nc3ccccc23)cc1,-7.7,-4.0,-10.8,-1.2,-79.6,79.6*
COc1ccccc1NC(=O)Nc1nc(CC(=O)N2CCN(c3ccccc3F)CC2)cs1,-0.5,4.3,12.1,-11.4,-80.3,80.3*
COc1ccc(C(=O)Nc2ccc(N3CCN(C(=O)c4cccs4)CC3)cc2)cc1Br,-3.0,-0.8,-2.0,0.2,-72.2,72.2*
